TRPC4 act: activators of mouse TRPC4 channel, primary screen, Fluo4 calcium, HEK293 TRPC4beta/mu-opioid cells | Fluo4 calcium fluorescence; stronger effect = higher value | AID 2237, 2010 | actives 0.49% (n = 310,000) | B-score at 10 µM | Short transient receptor potential channel 4 (Mus musculus), Q9QUQ5;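 active means B-score above 5 SD of library B-scores, and initial fluorescence ratio not above library mean plus 5 SD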;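 further: positive B-score marks a calcium rise read as TRPC4 activation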
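Technique: kinetic Fluo4 calcium fluorescence; Test system: TRPC4beta and mu-opioid receptor HEK293 stable cells; Measure: B-scored integrated calcium fluorescence ratio; Benchmarks: low control buffer alone, high control maximal DAMGO; Schedule: 45 min room-temperature Fluo4 loading, 110 s read.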
TRPC4 PAM: positive allosteric modulators of TRPC4, primary screen, cell-based, mouse TRPC4beta, HEK293 mu-opioid, Fluo-4 calcium; AID 2227, 2009; DAMGO EC20, Fluo-4 Ca2+ flux; stronger effect = higher value; Short transient receptor potential channel 4 (Mus musculus), Q9QUQ5; B-score at 10 µM; actives 0.42% (n = 310,000);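 active means B-score of calcium response area above 5 SD of library B-scores, with initial fluorescence ratio within 5 SD of library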;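 further: B-score of integrated fluorescence ratio over time as area under calcium response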
TRPC4 block: inhibitors of mouse TRPC4 channel, primary screen, Fluo4 calcium, HEK293 TRPC4beta/mu-opioid cells. Short transient receptor potential channel 4 (Mus musculus), Q9QUQ5. B-score at 10 µM. AID 2247, 2010. DAMGO-evoked Fluo4 calcium flux; stronger effect = lower value. actives 0.39% (n = 300,000);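 active means B-score over 3 SD under the library average, no early fluorescence shift, positive overall ratio signal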
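System: stable TRPC4beta/mu-opioid receptor HEK293 cells; Dosing: single-point compound dosing; Measured by: Fluo4 Ca2+ flux fluorescence; Read-out basis: per-well B score of integrated baseline-normalized Fluo4 ratio.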
TRPC6 activator: mouse TRPC6 channel activators, primary screen, cell-based, HEK293, membrane potential dye; AID 2550, 2010; HEK293-TRPC6 membrane potential dye fluorescence; stronger effect = higher value; B-score at 10 µM; actives 0.13% (n = 310,000);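 active means B-score of the integrated fluorescence ratio above library mean plus 3 SD, and starting fluorescence ratio within library mean plus 5 SD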;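 further: higher score means more depolarization so channel activation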
Target sequence (Q61143 whole entry, looked up): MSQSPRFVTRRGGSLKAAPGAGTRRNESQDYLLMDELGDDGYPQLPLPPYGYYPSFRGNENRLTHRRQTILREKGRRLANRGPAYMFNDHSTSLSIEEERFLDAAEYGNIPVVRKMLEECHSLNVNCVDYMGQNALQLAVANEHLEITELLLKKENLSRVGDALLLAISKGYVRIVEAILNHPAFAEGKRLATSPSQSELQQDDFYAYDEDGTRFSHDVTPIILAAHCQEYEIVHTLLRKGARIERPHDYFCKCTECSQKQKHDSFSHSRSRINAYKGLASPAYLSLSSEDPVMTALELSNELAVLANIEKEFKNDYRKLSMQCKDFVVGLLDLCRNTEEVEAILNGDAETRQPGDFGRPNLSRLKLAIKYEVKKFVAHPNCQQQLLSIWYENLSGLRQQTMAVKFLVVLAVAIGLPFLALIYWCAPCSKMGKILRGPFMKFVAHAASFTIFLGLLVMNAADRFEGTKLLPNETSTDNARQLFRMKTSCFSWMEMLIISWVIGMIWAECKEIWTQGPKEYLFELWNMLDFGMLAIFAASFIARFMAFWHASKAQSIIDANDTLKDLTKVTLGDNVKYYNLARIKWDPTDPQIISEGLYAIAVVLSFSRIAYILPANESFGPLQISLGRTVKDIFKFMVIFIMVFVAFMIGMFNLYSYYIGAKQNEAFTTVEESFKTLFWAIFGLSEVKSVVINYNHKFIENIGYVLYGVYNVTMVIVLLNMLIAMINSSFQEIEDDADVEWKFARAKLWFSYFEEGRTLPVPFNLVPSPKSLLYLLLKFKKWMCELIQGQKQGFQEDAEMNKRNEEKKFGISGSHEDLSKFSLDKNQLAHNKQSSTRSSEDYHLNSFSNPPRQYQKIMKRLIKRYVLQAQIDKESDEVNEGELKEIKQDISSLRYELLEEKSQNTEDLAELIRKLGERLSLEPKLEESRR
TRPC6 inhibitor: mouse TRPC6 channel inhibitors, primary screen, cell-based, HEK293, membrane potential dye. Short transient receptor potential channel 6 (Mus musculus), Q61143. actives 1.1% (n = 310,000). AID 2553, 2010. ACh-evoked depolarization; stronger effect = lower value. B-score at 10 µM;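 active means B-score under library mean minus 3 SD, initial fluorescence not abnormally high, positive integrated signal ratio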;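 further: B-score derived from integrated fluorescence ratio over the kinetic read; more negative B-score means stronger inhibition of depolarization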
FID counter: compounds displacing fluorescent DNA intercalator, primary screen, artefact control for HCV NS3 helicase inhibitor project, biochemical, FID fluorescence. DNA fluorescent intercalator displacement. inhibition, % at 7.9 µM. AID 1845, 2009. actives 0.17% (n = 290,000); in the data active means inhibition above about 37%;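 further: 0% = vehicle and 100% = reference compound; higher means more ethidium bromide displaced from hairpin DNA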
TRPC4 spec 2: second selectivity test of TRPC6 inhibitors: effect on mouse TRPC4; shares compounds with TRPC6 inhibitor; HEK293 TRPC4/MOR, membrane potential dye fluorescence; channel activated by saturating DAMGO dose; inhibition, % at 10 µM; actives 42% (n = 920);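 active means compounds whose fluorescence signal differed from control wells by over 3 SD, either direction, in both duplicate plates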
TRPC4 spec: mouse TRPC4 modulation by TRPC6 hits, confirmation, selectivity assay for TRPC6 inhibitor project, cell-based, HEK293 TRPC4/mu-opioid, membrane potential dye; membrane potential fluorescence; actives 61% (n = 920); AID 2777, 2010; activity change, negative = inhibition, % at 10 µM; shares compounds with TRPC6 inhibitor;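 active means rise or fall in signal beyond 3 SD of buffer-only wells in both replicate plates, either sign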;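 further: integrated kinetic ratio of fluorescence range over baseline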
HEK293 MPD ctr 2-1: nonspecific membrane potential effects, parental HEK293, confirmation, counter-screen for TRPC6 inhibitor project, cell-based, second counter screen | AID 2779, 2010 | signal change vs control, % at 10 µM | parental HEK293 membrane potential dye fluorescence; maximal acetylcholine challenge after compound addition | actives 31% (n = 920) | shares compounds with TRPC6 inhibitor;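 active means membrane potential signal moving either way by over 3 SD of the maximum-effect control, in both duplicate plates, meaning non-specific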
HEK293 MPD ctr-1: membrane potential modulation in parental HEK293, confirmation, counter-screen for TRPC6 inhibitor project, cell-based; shares compounds with TRPC6 inhibitor; parental HEK293 membrane potential dye fluorescence; membrane potential signal change, % at 10 µM; actives 60% (n = 920); AID 2780, 2010;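 active means membrane potential signal shifting up or down by more than 3 SD of buffer-only wells, on both duplicate plates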
HEK293 MPD ctr-2: parental HEK293 membrane potential modulation, confirmation, counter-screen for TRPC6 modulator project, cell-based | actives 51% (n = 2,400) | AID 488924, 2010 | membrane potential dye fluorescence | shares compounds with TRPC6 inhibitor | membrane potential signal change, % at 10 µM;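 active means membrane potential signal moves up or down beyond 5 SD from buffer-only wells, on both duplicate plates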
HEK293 MPD ctr 2-2: parental HEK293 nonspecific activity of TRPC6 modulators, second screen | inhibition, % at 10 µM | actives 14% (n = 2,400) | AID 488926 | membrane potential dye fluorescence; after compound, maximal acetylcholine stimulation | shares compounds with TRPC6 inhibitor;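 active means membrane potential signal drops by more than 5 SD from the mean control signal, in both duplicate plates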;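 further: plate controls were acetylcholine ECmax control wells for no effect and buffer only wells for full effect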
TRPC4 ctr mod: TRPC4 modulation by TRPC6 hit compounds, confirmation, selectivity assay for TRPC6 modulator project, cell-based, HEK293 TRPC4/mu-opioid, membrane potential dye, mouse; shares compounds with TRPC6 inhibitor; membrane potential fluorescence; percent change from control (negative = decrease, positive = increase), % at 10 µM; actives 69% (n = 2,400);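 active means membrane potential signal moved up or down beyond 5 SD of buffer control wells, in both duplicate plates, actives on both sides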;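 further: plate controls were assay buffer wells for no effect and DAMGO maximal-effect wells for full effect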
TRPC4 ctr inh 2: second selectivity test of TRPC6 modulators against mouse TRPC4 | shares compounds with TRPC6 inhibitor | AID 488928 | HEK293 TRPC4/mu-opioid, membrane potential dye fluorescence; stimulated with maximal-effect DAMGO | actives 55% (n = 2,400) | inhibition, % at 10 µM;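 active means drop in membrane potential signal beyond 5 SD of the control wells in both duplicate plates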;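 further: TRPC4 counter screen for TRPC6 hits run under conditions tuned for TRPC6 not TRPC4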
TRPC6 inh conf: mouse TRPC6 channel inhibitors, confirmation, HEK293 cells, membrane potential dye, duplicate. AID 488960, 2010. shares compounds with TRPC6 inhibitor. actives 43% (n = 3,300). inhibition, % at 10 µM. ACh-evoked depolarization;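 active means fluorescence ratio falls more than 5 SD below the full-stimulation control mean, in both duplicate runs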;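 further: integrated fluorescence ratio of peak minus minimum over baseline after agonist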
TRPC6 act conf: mouse TRPC6 channel activators, confirmation, HEK293 cells, membrane potential dye, duplicate | HEK293-TRPC6 membrane potential dye fluorescence, FDSS | shares compounds with TRPC6 inhibitor | AID 488961, 2010 | activation, % at 10 µM | actives 11% (n = 2,800);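 active means ratio signal rise beyond 5 SD above unstimulated control wells' mean, seen in both duplicate runs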;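 further: plate controls were buffer EC0 wells for no effect and acetylcholine ECmax response for full effect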
Active calls of the source: *; i = inactive; nt = not tested or not shown. This is a sample that favours compounds with a hit; in the whole collection about 2.3% have one here.

SMILES | TRPC4 act | TRPC4 PAM | TRPC4 block | TRPC6 activator | TRPC6 inhibitor | FID counter | TRPC4 spec 2 | TRPC4 spec | HEK293 MPD ctr 2-1 | HEK293 MPD ctr-1 | TRPC6 inh conf | TRPC6 act conf | others
COCCNC(=S)N(CCc1c(C)[nH]c2ccc(Cl)cc12)Cc1cccnc1 | i | i | i | i | -7* | -18 | i | i | i | i | i | i
CC(C)(C)NS(=O)(=O)c1ccc(NC(=O)CS(=O)(=O)Cc2ccccc2)cc1 | i | i | i | i | i | -26 | nt | nt | nt | nt | nt | nt
C=CCn1c(SCCN2CCCC2)nc2c([nH]c3ccccc32)c1=O | i | 17* | i | i | -8.6* | 11 | nt | nt | nt | nt | 53%* | i | HEK293 MPD ctr-2=i;HEK293 MPD ctr 2-2=i;TRPC4 ctr mod=-18%*;TRPC4 ctr inh 2=66%*
Cc1cc(N2CCOCC2)nc2ccc(NC(=O)CCC(=O)N3CCCC(C)C3)cc12 (configuration not stated) | i | i | i | i | -6* | -1 | nt | nt | nt | nt | i | i | HEK293 MPD ctr-2=-68%*;HEK293 MPD ctr 2-2=i;TRPC4 ctr mod=-18%*;TRPC4 ctr inh 2=36%*
c1cnc2c(C3NCCc4c3[nH]c3ccccc43)cccc2c1 (configuration not stated) | i | i | i | i | -6.6* | 8 | nt | nt | nt | nt | 50%* | i | HEK293 MPD ctr-2=i;HEK293 MPD ctr 2-2=i;TRPC4 ctr mod=i;TRPC4 ctr inh 2=72%*
COc1cc2c(cc1OC)C1(Nc3c-2c(Cc2ccccc2)nn3-c2ccccc2)C(=O)Nc2ccccc21 (configuration not stated) | i | i | i | i | -6.8* | -7 | i | -9.5%* | i | i | i | i
COc1ccc(C(CNC(=O)C2CC2)N(C)C)cc1 (configuration not stated) | i | i | i | i | i | -3 | nt | nt | nt | nt | nt | nt
COc1ccc(Br)cc1CN(C)CC(=O)NCCc1ccccc1 | i | i | i | i | i | 1 | nt | nt | nt | nt | nt | nt
CC(C)[C@H](NC(=O)N1CCn2c1nc1ccccc12)C(=O)NC1CCCCC1 | i | i | i | i | i | -39 | nt | nt | nt | nt | nt | nt
CC1CCN(S(=O)(=O)c2ccc(NC(=O)C3CSC4(C)CCC(=O)N34)cc2)CC1 (configuration not stated) | i | i | i | i | i | nt | nt | nt | nt | nt | nt | nt
CCOc1ccccc1Nc1cc(C)nc2ccc(C)cc12 | i | i | i | i | -7.7* | nt | 46%* | -13%* | i | -209%* | 62%* | i
O=[N+]([O-])c1ccc(Oc2ccc(F)cc2)c2ccncc12 | i | i | i | i | -5.1* | 0 | nt | nt | nt | nt | i | i | HEK293 MPD ctr-2=i;HEK293 MPD ctr 2-2=i;TRPC4 ctr mod=i;TRPC4 ctr inh 2=i
O=C(c1cccc(Cl)c1)N1CCN(C2CCCCCC2)CC1 | i | i | i | i | -5.7* | 6 | nt | nt | nt | nt | 66%* | nt | HEK293 MPD ctr-2=171%*;HEK293 MPD ctr 2-2=i;TRPC4 ctr mod=36%*;TRPC4 ctr inh 2=i
COc1ccc(-n2nc3c(c2NC(=O)COc2cccc(OC)c2)CS(=O)(=O)C3)cc1 | i | i | i | i | i | -27 | nt | nt | nt | nt | nt | nt
O=C(Nc1ccccc1C(=O)Nc1nnc(C(F)(F)F)s1)c1ccccc1 | i | i | i | i | -7* | -14 | i | 16%* | i | 11%* | 84%* | i
O=C(NCc1n[nH]c(=S)n1-c1ccc(Cl)c(Cl)c1)c1ccco1 | i | i | i | i | i | -12 | nt | nt | nt | nt | nt | nt
O=C(c1cccn2c(=O)c3cc(Cl)ccc3nc12)N1CCN(Cc2ccc3c(c2)OCO3)CC1 | i | i | i | i | -7.5* | -2 | i | i | i | i | i | i
COc1ccc(C(=O)c2cc([N+](=O)[O-])ccc2N2CCCC2)cc1 | i | i | i | i | i | 2 | nt | nt | nt | nt | nt | nt
Cc1cc(C(=O)C(C)OC(=O)c2cnccn2)c(C)n1-c1ccccc1 (configuration not stated) | i | i | i | i | i | nt | nt | nt | nt | nt | nt | nt
COc1ccccc1C(=O)NC(CCSC)C(=O)NCCCSc1ccccc1 (configuration not stated) | i | i | i | i | i | nt | nt | nt | nt | nt | nt | nt

Screens: PubChem BioAssay, several laboratories
